Measurements from publication PMC2715132 (The Journal of Experimental Medicine, 2009).
Like-named read-outs stand apart in the source and are kept apart here.

Columns and labels:
N. caninum = N. caninum growth in HFF monolayer; assay type: cell-based, Neospora caninum; settings: read-out: EC50 (nM ± SD), mean ± SD
[1] = test system: histone H4 acetylation in T. gondii TgHDAC3^T99I resistant line; assay: Immunoblot of histone acetylation in extracellular tachyzoites; assay type: cell-based, Toxoplasma gondii; settings: 20 nM FR235222, immunoblot
[2] = test system: 20.m00351 mRNA, T. gondii type II Prugniaud strain; assay: Semiquantitative RT-PCR of 20.m00351 mRNA; assay type: cell-based, Toxoplasma gondii; settings: 40 nM FR235222 for 3 d, n = 3
T. gondii RH WT [3] = assay: Immunofluorescence of intracellular T. gondii; assay type: cell-based, Toxoplasma gondii; settings: IFA, 24 h, 40 nM FR235222, 1 µM pyrimethamine
Method in brief: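 Confluent HFF monolayers infected with RH tachyzoites with 40 nM test compound, 0.1% DMSO or 1 µM pyrimethamine for 24 h. Fixed/permeabilized 20 min (3% formaldehyde, 0.2% Triton X-100) and blocked with 5% FBS/5% goat serum. Stained with anti-AcH4 antiserum and anti-IMC1 monoclonal (1:1,000), Alexa 568/488 secondaries, and Hoechst 33258 for DNA.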

[4] = test system: histone H4 acetylation in T. gondii TgHDAC3^T99A resistant line; assay: Immunoblot of histone acetylation in extracellular tachyzoites; assay type: cell-based, Toxoplasma gondii; settings: 20 nM FR235222, immunoblot
T. gondii RH M190D4 = assay: T. gondii growth in HFF monolayer, [3H]uracil incorporation; assay type: cell-based, Toxoplasma gondii
Method in brief: (§1)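 Confluent human fibroblasts infected with tachyzoites with or without test compound. After 72 h, washed and pulsed with [3H]uracil for 4 h, then washed and solubilized. Acid-precipitable radioactivity counted by liquid scintillation. EC50 by nonlinear regression.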

P. falciparum = assay: Antimalarial activity in vitro, P. falciparum intraerythrocytic growth; assay type: cell-based, Plasmodium falciparum; settings: 3D7 chloroquine sensitive, Dd2 chloroquine resistant, Fig. 1 C, n = 4
Method in brief: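 Drug exposure: 48 h for asynchronous 3D7 and Dd2 cultures, 20 h for plasmion-enriched 3D7 schizonts. Growth was read by […] incorporation, and EC50 was derived by nonlinear regression.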

HFFs = assay: Mammalian host cell proliferation; assay type: cell-based, human; settings: in vitro, parasites versus HFF cells
[5] = test system: T. gondii type II Prugniaud strain; assay: Bradyzoite differentiation, SRS9/P36 expression by IFA; assay type: cell-based, Toxoplasma gondii
[6] = test system: histone H4 acetylation in T. gondii RH WT; assay: Immunoblot of histone acetylation in extracellular tachyzoites; assay type: cell-based, Toxoplasma gondii
T. gondii RH WT [7] = assay: T. gondii growth in HFF monolayer, [3H]uracil incorporation; assay type: cell-based; settings: Toxoplasma gondii
Method in brief: as §1

T. gondii Prugniaud = assay: as above; assay type: cell-based; settings: Toxoplasma gondii, read-out: EC50 (nM ± SD)
Method in brief: as §1

[8] = read-out: EC50 (nM ± SD), T. gondii RH M190D4 (FR235222-resistant mutant, TgHDAC3 T99A) in HFF monolayer, [3H]uracil incorporation, mean ± SD
[9] = read-out: EC50, T. gondii intracellular growth

Compound: FR235222
- EC50 (N. caninum): 8 ± 2 nM
- change of AcH4 signals [1]: remained unchanged
- 20.m00351 mRNA levels [2]: accumulated
- AcH4 signals in nuclei of treated parasites versus DMSO control (T. gondii RH WT [3]): higher
- increase of AcH4 signals [4]: approximately threefold
- EC50 (T. gondii RH M190D4; [8]): 62 ± 5 nM
- comparison of EC50s on clones 3D7 and Dd2 (P. falciparum): equivalent
- sensitivity of parasites relative to HFF cells (HFFs): ~10 times
- parasitic vacuoles expressing SRS9/P36 ([5]; 40 nM FR235222, 2–3 d, IFA with anti-P36, n = 2): ~80%
- increase of AcH4 signals ([6]; WT, 20 nM FR235222, immunoblot): approximately eightfold
- increase of AcH4 signals ([6]; extracellular tachyzoites incubated with drug 4 h, immunoblot): approximately eightfold
- acetylation of histones H2B (K12 and K15) and H3K9 ([6]; immunoblot, FR235222 treatment (Fig. S2)): not affected

Compound: O=C(CCCCCN1C(=O)c2cccc3cccc(c23)C1=O)NO [Scriptaid]
- EC50 (T. gondii RH WT [7]; [9]): 400 nM

Compound: CCc1nc(N)nc(N)c1-c1ccc(Cl)cc1 [Pyrimethamine, pyrimethamine]
- EC50 (T. gondii RH WT [7]; read-out: EC50 (nM ± SD), SD): 285 ± 61 nM
- EC50 (T. gondii RH WT [7]; [9]): 300 nM
- AcH4 signals in nuclei of treated parasites versus DMSO control (T. gondii RH WT [3]): not observed
- EC50 (T. gondii RH M190D4; Toxoplasma gondii, read-out: EC50 (nM ± SD)): 300 ± 11 nM
- EC50 (T. gondii Prugniaud): 195 ± 1 nM
- induction of SRS9/P36 ([5]; 1 µM pyrimethamine, 2–3 d, IFA with anti-P36): very weak induction

Compound: CCC(=O)CCCCC[C@@H]1NC(=O)[C@H]2CCCCN2C(=O)[C@H]([C@@H](C)CC)NC(=O)[C@H](Cc2cn(OC)c3ccccc23)NC1=O [Apicidin, apicidin]
- EC50 (T. gondii RH M190D4; [8]): 67 ± 16 nM
